Each structure is given as a SMILES string.

The target of data set [1] is T1, Fatty-acid amide hydrolase 1 (Homo sapiens, UniProt O00519).
T1 sequence (O00519 whole entry): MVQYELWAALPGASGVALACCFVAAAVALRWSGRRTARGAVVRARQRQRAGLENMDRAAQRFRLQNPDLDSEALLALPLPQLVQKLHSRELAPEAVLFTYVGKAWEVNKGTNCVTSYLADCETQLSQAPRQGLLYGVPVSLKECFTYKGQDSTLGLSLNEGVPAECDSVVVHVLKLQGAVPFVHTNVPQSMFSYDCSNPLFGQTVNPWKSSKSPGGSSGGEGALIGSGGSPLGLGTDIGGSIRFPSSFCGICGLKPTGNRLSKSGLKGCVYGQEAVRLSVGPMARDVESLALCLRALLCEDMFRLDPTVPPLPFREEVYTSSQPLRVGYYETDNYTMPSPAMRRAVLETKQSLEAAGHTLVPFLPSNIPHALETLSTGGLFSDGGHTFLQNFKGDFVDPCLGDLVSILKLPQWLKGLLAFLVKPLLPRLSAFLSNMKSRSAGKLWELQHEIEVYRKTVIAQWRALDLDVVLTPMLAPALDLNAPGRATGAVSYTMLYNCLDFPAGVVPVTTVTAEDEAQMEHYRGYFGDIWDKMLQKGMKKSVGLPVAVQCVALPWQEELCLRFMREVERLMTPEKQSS
The data set is described as follows: Prodrug activation in COS7 cells overexpressing human FAAH assessed as FAAH-mediated sobetirome formation by measuring compound hydrolysis rate at 100 uM by LC-MS/MS analysis. The class given is cell-based. In a few lines: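 Hydrolysis kinetics were measured in homogenate of COS-7 cells overexpressing human FAAH, with prodrug substrate at 100 µM. Rate is given as nmol mg-1 min-1, mean ± SEM, n = 3.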

Data set [2] is described as follows: Brain to serum permeability coefficient, Kp of the compound in C57BL/6 mouse assessed as sobetirome level at 3.05 umol/kg, ip after 1 hr by LC-MS/MS analysis. The class given is ADME, organism-based.
Data set [3] is described as follows: Prodrug activation in C57BL/6 mouse brain assessed as FAAH-mediated sobetirome formation at 3.05 umol/kg, ip after 1 hr by LC-MS/MS analysis. The class given is organism-based. Particulars: in vivo.
The nature of data set [4]: Prodrug activation in C57BL/6 mouse serum assessed as FAAH-mediated sobetirome formation at 3.05 umol/kg, ip after 1 hr by LC-MS/MS analysis. The class given is organism-based. Particulars: in vivo.
Data set [5] is described as follows: Drug uptake in C57BL/6 mouse serum at 3.05 umol/kg, ip after 1 hr by LC-MS/MS analysis. As to conditions: read-out: Drug uptake. The class given is ADME, organism-based.
Data set [6] is described as follows: Drug uptake in C57BL/6 mouse brain at 3.05 umol/kg, ip after 1 hr by LC-MS/MS analysis. The class given is ADME, organism-based. Particulars: read-out: Drug uptake.
The nature of data set [7]: Brain to serum permeability coefficient, Kp of the compound in C57BL/6 mouse at 3.05 umol/kg, ip after 1 hr by LC-MS/MS analysis. The class given is ADME, organism-based.

Regarding `CCNC(=O)COc1cc(C)c(Cc2ccc(O)c(C(C)C)c2)c(C)c1`, the Drug metabolism in data set [1] is 3.4 nmol/mg/min. Further, the Kp in data set [2] stood at 2.74. Besides, the results for the Drug uptake in data set [3] and in data set [4] were 58.2 ng/g and 21.5 ng/g, respectively.
With `Cc1cc(OCC(=O)NCCc2ccccc2)cc(C)c1Cc1ccc(O)c(C(C)C)c1`, the Drug metabolism in data set [1] was 1 nmol/mg/min. Also, the partition ratio (Kp) in data set [2] was found to be 1.31. The values for the Drug uptake in data set [3] and in data set [4] were 11.3 ng/g and 8.6 ng/g, respectively.
For the compound `CCCNC(=O)COc1cc(C)c(Cc2ccc(O)c(C(C)C)c2)c(C)c1`, the Drug metabolism in data set [1] turned out to be 2.6 nmol/mg/min. In data set [2], the partition ratio (Kp) amounted to 1.15. Moreover, the Drug uptake in data set [3] came to 20.2 ng/g; in data set [4], 16.9 ng/g.
Regarding `Cc1cc(OCC(=O)N(C)C)cc(C)c1Cc1ccc(O)c(C(C)C)c1`, the Drug metabolism in data set [1] is 4.3 nmol/mg/min. For the same compound, the Kp in data set [2] is 3.17. Also, the Drug uptake in data set [3] stood at 32.2 ng/g; in data set [4], 10.4 ng/g.
Take `Cc1cc(OCC(=O)Nc2cccc(O)c2)cc(C)c1Cc1ccc(O)c(C(C)C)c1`: the Drug metabolism in data set [1] is 10.1 nmol/mg/min. In data set [2], the concentration ratio (Kp) is recorded as 0.04. For the same compound, the Drug uptake is 12.8 ng/g in data set [3] and 325.7 ng/g in data set [4].
On to `Cc1cc(OCC(=O)NC(CO)CO)cc(C)c1Cc1ccc(O)c(C(C)C)c1`, for which the Drug metabolism in data set [1] was determined as 3.7 nmol/mg/min. Besides, the Kp in data set [2] amounted to 0.03. The Drug uptake in data set [3] came out at 2.6 ng/g; in data set [4], 98 ng/g.
For `Cc1cc(OCC(=O)NC(C)CO)cc(C)c1Cc1ccc(O)c(C(C)C)c1` (stereo not given), the Drug metabolism in data set [1] came out at 4.5 nmol/mg/min. For the same compound, the Kp in data set [2] is reported as 0.69. The values for the Drug uptake in data set [3] and in data set [4] were 22.3 ng/g and 33.7 ng/g, respectively.
For `Cc1cc(OCC(=O)NCC(C)O)cc(C)c1Cc1ccc(O)c(C(C)C)c1` (stereo not given), in that order: 3.6 nmol/mg/min, 0.72, 38.7 ng/g and 55.7 ng/g.
Regarding `Cc1cc(OCC(=O)NCCNS(C)(=O)=O)cc(C)c1Cc1ccc(O)c(C(C)C)c1`, in data set [1], the Drug metabolism is 2.4 nmol/mg/min. The Kp in data set [2] is 0.06. Further, the Drug uptake stood at 1.6 ng/g in data set [3] and 26.2 ng/g in data set [4].
For the compound `C#CCNC(=O)COc1cc(C)c(Cc2ccc(O)c(C(C)C)c2)c(C)c1`, in data set [1], the Drug metabolism worked out at 3.2 nmol/mg/min. The partition ratio (Kp) in data set [2] is 0.99. For the same compound, the results for the Drug uptake in data set [3] and in data set [4] were 59.5 ng/g and 59.4 ng/g, respectively.
As for `Cc1cc(OCC(=O)NCCF)cc(C)c1Cc1ccc(O)c(C(C)C)c1`, in data set [1], the Drug metabolism is reported as 3.5 nmol/mg/min. The concentration ratio (Kp) in data set [2] turned out to be 1.7. The Drug uptake is on record as 107.1 ng/g in data set [3] and 64.2 ng/g in data set [4].
Turning to `Cc1cc(OCC(=O)NCCN)cc(C)c1Cc1ccc(O)c(C(C)C)c1`, the Drug metabolism in data set [1] is reported as 5.6 nmol/mg/min. Further, the Kp in data set [2] is 0.07. In addition, the Drug uptake in data set [3] was 0.8 ng/g; in data set [4], 6.9 ng/g.
For `Cc1cc(OCC(=O)NCCS(=O)(=O)[O-])cc(C)c1Cc1ccc(O)c(C(C)C)c1.[Na+]`, the Drug metabolism in data set [1] is 8.9 nmol/mg/min. In addition, the concentration ratio (Kp) in data set [2] was determined as 0.18. Moreover, the Drug uptake is on record as 7.1 ng/g in data set [3] and 45.7 ng/g in data set [4].
Turning to `Cc1cc(OCC(=O)Nc2ccccc2O)cc(C)c1Cc1ccc(O)c(C(C)C)c1`, the Drug metabolism in data set [1] came out at 1.4 nmol/mg/min. Further, the Kp in data set [2] is recorded as 0.04. For the same compound, the results for the Drug uptake in data set [3] and in data set [4] were 7.4 ng/g and 174.7 ng/g, respectively.
In the case of `Cc1cc(OCC(=O)NO)cc(C)c1Cc1ccc(O)c(C(C)C)c1`, the Drug metabolism in data set [1] was determined as 4.9 nmol/mg/min. Further, the Kp in data set [2] was found to be 0.03. Moreover, the results for the Drug uptake in data set [3] and in data set [4] were 2.8 ng/g and 127.7 ng/g, respectively.
`Cc1cc(OCC(=O)NCC#N)cc(C)c1Cc1ccc(O)c(C(C)C)c1`: the Drug metabolism in data set [1] is listed as 5 nmol/mg/min. The Kp in data set [2] was 0.57. For the same compound, the values for the Drug uptake in data set [3] and in data set [4] were 59.9 ng/g and 107.7 ng/g, respectively.
Take `Cc1cc(OCC(=O)O)cc(C)c1Cc1ccc(O)c(C(C)C)c1` [SOBETIROME]: the concentration at 1 h was 319 ng/g in data set [5] and 3.6 ng/g in data set [6]. In data set [7], this compound yielded a Kp at 1 h of 0.03.
With `Cc1cc(OCC(=O)Nc2cccc(F)c2)cc(C)c1Cc1ccc(O)c(C(C)C)c1`, the Drug metabolism in data set [1] was determined as 2.1 nmol/mg/min. For the same compound, the concentration ratio (Kp) in data set [2] amounted to 0.04. The Drug uptake came to 15.4 ng/g in data set [3] and 383.8 ng/g in data set [4].
Turning to `Cc1cc(OCC(=O)NCC(F)(F)F)cc(C)c1Cc1ccc(O)c(C(C)C)c1`, the Drug metabolism in data set [1] was 4.8 nmol/mg/min. Besides, the concentration ratio (Kp) in data set [2] is listed as 0.76. Further, the Drug uptake is recorded as 59.4 ng/g in data set [3] and 80.2 ng/g in data set [4].
As for `Cc1cc(OCC(=O)NC2COC2)cc(C)c1Cc1ccc(O)c(C(C)C)c1`, the Drug metabolism in data set [1] is reported as 3.7 nmol/mg/min. Moreover, the Kp in data set [2] was determined as 0.75. In addition, the Drug uptake in data set [3] is listed as 79.2 ng/g; in data set [4], 110.6 ng/g.
Take `CONC(=O)COc1cc(C)c(Cc2ccc(O)c(C(C)C)c2)c(C)c1`: the Drug metabolism in data set [1] is given as 4.1 nmol/mg/min. For the same compound, in data set [2], the partition ratio (Kp) was determined as 0.04. Also, the Drug uptake in data set [3] is 8.4 ng/g; in data set [4], 209.7 ng/g.
Take `C=CCNC(=O)COc1cc(C)c(Cc2ccc(O)c(C(C)C)c2)c(C)c1`: in data set [1], the Drug metabolism worked out at 3.6 nmol/mg/min. Further, the concentration ratio (Kp) in data set [2] stood at 1.23. Besides, the Drug uptake turned out to be 33.4 ng/g in data set [3] and 25.4 ng/g in data set [4].
For `Cc1cc(OCC(=O)NCCO)cc(C)c1Cc1ccc(O)c(C(C)C)c1`, in that order: 4.8 nmol/mg/min, 0.37, 25.5 ng/g and 66.8 ng/g.
Turning to `Cc1cc(OCC(=O)NCCc2ccc(O)c(O)c2)cc(C)c1Cc1ccc(O)c(C(C)C)c1`, in data set [1], the Drug metabolism is 0.8 nmol/mg/min. Besides, the Kp in data set [2] came to 0.94. Also, the Drug uptake was 7.4 ng/g in data set [3] and 4.9 ng/g in data set [4].
Regarding `Cc1cc(OCC(N)=O)cc(C)c1Cc1ccc(O)c(C(C)C)c1`, the Drug metabolism in data set [1] came to 4.7 nmol/mg/min. Also, the Kp in data set [2] is 1.17. In addition, the values for the Drug uptake in data set [3] and in data set [4] were 93.9 ng/g and 79.5 ng/g, respectively.
On to `Cc1cc(OCC(=O)NN)cc(C)c1Cc1ccc(O)c(C(C)C)c1`, for which the Drug metabolism in data set [1] came to 3.8 nmol/mg/min. Also, in data set [2], the Kp is 0.58. In addition, the figures for the Drug uptake in data set [3] and in data set [4] were 68.2 ng/g and 199.5 ng/g, respectively.
Take `Cc1cc(OCC(=O)NCc2ccccc2)cc(C)c1Cc1ccc(O)c(C(C)C)c1`: in data set [1], the Drug metabolism is reported as 1.7 nmol/mg/min. Further, in data set [2], the Kp is given as 0.95. For the same compound, the Drug uptake in data set [3] was 15.7 ng/g; in data set [4] it was 15.2 ng/g.
The like results for `Cc1cc(OCC(=O)NC2CC2)cc(C)c1Cc1ccc(O)c(C(C)C)c1` were, in that order, 3.2 nmol/mg/min, 2.49, 58 ng/g and 23.8 ng/g.
As to `Cc1cc(OCC(=O)NCC(F)F)cc(C)c1Cc1ccc(O)c(C(C)C)c1`, the Drug metabolism in data set [1] amounted to 3.4 nmol/mg/min. The Kp in data set [2] is 1.04. The figures for the Drug uptake in data set [3] and in data set [4] were 125.4 ng/g and 128.8 ng/g, respectively.

One may read the Kp as tissue or fluid exposure divided by exposure in the circulation.
